Source: ChEMBL document CHEMBL2331340, “Novel antitumor indolizino[6,7-b]indoles with multiple modes of action: DNA cross-linking and topoisomerase I and II inhibition” (J Med Chem, 2013)
Active and inactive are the calls of the source. The rule behind the calls is not given here.

How the values were obtained:
[1] = Cell cycle arrest in human CL141T cells assessed as accumulation at G1 phase at 1 x IC50 to 2 x IC50 after 24 hrs by propidium iodide staining-based FACS flow cytometric analysis; type: functional
Method in brief: (§1)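 CL141T cells treated at 0.5-, 1- and 2-fold IC50 for 24, 48 and 72 h. Cells fixed in ice-cold 70% EtOH, then stained with 4 μg/mL propidium iodide in PBS with 1% Triton X-100 and 0.1 mg/mL RNase A. Phase distribution from flow cytometry DNA histograms; sub-G1 fraction scored as well.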

[2] = tested on: KB; experiment: Cytotoxicity against human KB cells after 72 hrs by Alamar blue assay
[3] = tested on: CCRF-CEM; experiment: Cytotoxicity against human CCRF-CEM cells after 72 hrs by XTT assay; type: functional, cell-based
Method in brief: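 CCRF-CEM T-ALL cells incubated with compound for 72 h. XTT with phenazine methosulfate then added for 6 h at 37 °C, absorbance read at 450 and 630 nm. IC50 from six or seven concentrations by median-effect analysis; mean ± STDEV, n = 3.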

[4] = Cytotoxicity against human OECM1 cells after 72 hrs by Alamar blue assay; type: functional, cell-based; conditions: OECM1, 72 h
Method in brief: (§2)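 Cells exposed to compound for 72 h, then Alamar blue added with a further 10−12 h at 37 °C and a spectrophotometric read. IC50 from six or seven concentrations by median-effect analysis; mean ± STDEV, n = 3. CL141T is a line derived from a patient lung tumor passaged as a SCID mouse xenograft.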

[5] = tested on: MES-SA; experiment: Resistance factor, ratio of IC50 for human MES-SA/Dx5 cells to IC50 for human MES-SA cells; type: functional
[6] = tested on: NCI-H460; experiment: Induction of apoptosis in human H460 cells assessed as increase in apoptotic cells at IC50 after 72 hrs by annexin V-FITC/propidium iodide staining-based FACS flow cytometric analysis (reference value: 9.29%); type: functional
[7] = Resistance factor, ratio of IC50 for human KB-VIN10 cells to IC50 for human KB cells; type: functional
[8] = tested on: NCI-H460; experiment: Induction of apoptosis in human H460 cells assessed as increase in cleaved caspase 3 expression at IC50 after 24 to 72 hrs by Western blotting analysis; type: functional, cell-based
Method in brief: (§3)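 H460 cells treated at IC50 for 24 and 72 h. Lysate proteins separated by SDS-PAGE and blotted to nitrocellulose, blocked in 5% milk/PBST. Primary antibodies to caspase-3, caspase-7, PARP (full-length and cleaved) and β-actin applied for 1 h at room temperature or overnight at 4 °C; HRP secondary with ECL detection.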

[9] = Cytotoxicity against human H460 cells after 72 hrs by Alamar blue assay; type: functional, cell-based; conditions: NCI-H460, 72 h; method in brief: as §2
[10] = tested on: Escherichia coli; experiment: Induction of Escherichia coli pEGFP-N1 DNA interstrand cross-linking at 1 to 10 uM after 2 hrs by alkaline agarose gel shift assay
Method in brief: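 Plasmid pEGFP-N1 DNA (1500 ng) incubated with compound at 1, 5 and 10 μM in 3 mM NaCl/1 mM sodium phosphate pH 7.4/1 mM EDTA, 2 h at 37 °C. DNA then BamHI-linearized, EtOH-precipitated, denatured in 0.5 N NaOH/10 mM EDTA, run on 0.8% alkaline agarose at 4 °C (18 V, 22 h), stained with ethidium bromide.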

[11] = Cell cycle arrest in human CL141T cells assessed as accumulation at sub-G1 phase at 0.5 x IC50 to 2 x IC50 after 72 hrs by propidium iodide staining-based FACS flow cytometric analysis; type: functional; method in brief: as §1
[12] = Cell cycle arrest in human CL141T cells assessed as accumulation at G2/M phase at 2 x IC50 after 24 hrs by propidium iodide staining-based FACS flow cytometric analysis; type: functional; method in brief: as §1
[13] = tested on: Mus musculus; experiment: Toxicity in nude mouse xenografted with human MX1 cells assessed as body weight loss at 25 mg/kg, iv qd administered 3 days measured for 20 days; type: organism-based; set-up: dose 25 mg/kg, route intravenous; conditions: in vivo, 480 h
[14] = Cell cycle arrest in human CL141T cells assessed as accumulation at G2/M phase at 0.5 x IC50 to 1 x IC50 after 48 to 72 hrs by propidium iodide staining-based FACS flow cytometric analysis; type: functional; method in brief: as §1
[15] = Cell cycle arrest in human CL141T cells assessed as accumulation at S phase at 1 x IC50 to 2 x IC50 after 24 hrs by propidium iodide staining-based FACS flow cytometric analysis; type: functional; method in brief: as §1
[16] = tested on: NCI-H460; experiment: Induction of apoptosis in human H460 cells assessed as increase in cleaved caspase 7 expression at IC50 after 24 to 72 hrs by Western blotting analysis; type: functional, cell-based; method in brief: as §3
[17] = Cytotoxicity against human CL141T cells after 72 hrs by Alamar blue assay; type: functional, cell-based; method in brief: as §2
[18] = tested on: NCI-H460; experiment: Induction of apoptosis in human H460 cells assessed as increase in apoptotic cells at IC50 after 24 hrs by annexin V-FITC/propidium iodide staining-based FACS flow cytometric analysis (reference value: 4.1%); type: functional
[19] = Cytotoxicity against human MES-SA cells after 72 hrs by Presto Blue assay; type: functional, cell-based
Method in brief: (§4)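 MES-SA and doxorubicin-resistant MES-SA/dx5 cells exposed for 72 h, then PrestoBlue added for 3 h at 37 °C, absorbance read at 570 and 600 nm. IC50 by median-effect analysis of six or seven concentrations; mean ± STDEV of three to six independent experiments.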

[20] = tested on: MX1; experiment: Antitumor activity against human MX1 cells xenografted in nude mouse assessed as tumor growth inhibition at 25 mg/kg, iv qd administered 3 days measured on day 20 relative to vehicle-treated control; type: functional; conditions: read-out: TGI
[21] = Cell cycle arrest in human CL141T cells assessed as accumulation at S phase at 0.5 x IC50 after 24 hrs by propidium iodide staining-based FACS flow cytometric analysis; type: functional; method in brief: as §1
[22] = tested on: A549; experiment: Cytotoxicity against human A549 cells after 72 hrs by Alamar blue assay; type: functional, cell-based; conditions: A549, 72 h; method in brief: as §2
[23] = tested on: HT-29; experiment: Cytotoxicity against human HT-29 cells after 72 hrs by Alamar blue assay; type: functional, cell-based; conditions: HT-29, 72 h; method in brief: as §2
[24] = Cytotoxicity against human MES-SA/Dx5 cells after 72 hrs by Presto Blue assay; type: functional, cell-based; conditions: MES-SA/Dx5, 72 h; method in brief: as §4
[25] = tested on: HCT-116; experiment: Cytotoxicity against human HCT116 cells after 72 hrs by Alamar blue assay; type: functional, cell-based; conditions: HCT-116, 72 h; method in brief: as §2
[26] = Cytotoxicity against human HEL299 cells; type: cell-based; conditions: HEL 299
[27] = tested on: PC-3; experiment: Cytotoxicity against human PC3 cells after 72 hrs by Alamar blue assay; type: functional, cell-based; conditions: PC-3, 72 h; method in brief: as §2
[28] = tested on: NCI-H460; experiment: Induction of apoptosis in human H460 cells assessed as increase in cleaved PARP expression at IC50 after 24 to 72 hrs by Western blotting analysis; type: functional, cell-based; method in brief: as §3
[29] = Cytotoxicity against human KB-VIN10 cells after 72 hrs by Alamar blue assay; conditions: KB-VIN10, 72 h
[30] = tested on: MX1; experiment: Cytotoxicity against human MX1 cells after 72 hrs by SRB assay; type: functional, cell-based; conditions: MX1, 72 h
[31] = Cell cycle arrest in human CL141T cells assessed as accumulation at S phase at 3.75 to 15 uM after 24 hrs by propidium iodide staining-based FACS flow cytometric analysis; type: functional; method in brief: as §1
[32] = tested on: MX1; experiment: Antitumor activity against human MX1 cells xenografted in nude mouse assessed as tumor growth inhibition at 35 mg/kg, iv qd administered 4 days measured on day 20 relative to vehicle-treated control; type: functional; conditions: read-out: TGI
[33] = tested on: Mus musculus; experiment: Toxicity in nude mouse xenografted with human MX1 cells assessed as body weight loss at 35 mg/kg, iv qd administered 4 days measured for 20 days; type: organism-based; set-up: dose 35 mg/kg, route intravenous; conditions: in vivo, 480 h
[34] = biological target: T1, DNA topoisomerase 1 (Homo sapiens) (UniProt P11387); experiment: Inhibition of DNA topoisomerase 1 (unknown origin)-mediated relaxation of supercoiled pHOT DNA at 25 to 100 uM after 30 to 45 mins by agarose gel electrophoresis
T1 sequence (whole entry): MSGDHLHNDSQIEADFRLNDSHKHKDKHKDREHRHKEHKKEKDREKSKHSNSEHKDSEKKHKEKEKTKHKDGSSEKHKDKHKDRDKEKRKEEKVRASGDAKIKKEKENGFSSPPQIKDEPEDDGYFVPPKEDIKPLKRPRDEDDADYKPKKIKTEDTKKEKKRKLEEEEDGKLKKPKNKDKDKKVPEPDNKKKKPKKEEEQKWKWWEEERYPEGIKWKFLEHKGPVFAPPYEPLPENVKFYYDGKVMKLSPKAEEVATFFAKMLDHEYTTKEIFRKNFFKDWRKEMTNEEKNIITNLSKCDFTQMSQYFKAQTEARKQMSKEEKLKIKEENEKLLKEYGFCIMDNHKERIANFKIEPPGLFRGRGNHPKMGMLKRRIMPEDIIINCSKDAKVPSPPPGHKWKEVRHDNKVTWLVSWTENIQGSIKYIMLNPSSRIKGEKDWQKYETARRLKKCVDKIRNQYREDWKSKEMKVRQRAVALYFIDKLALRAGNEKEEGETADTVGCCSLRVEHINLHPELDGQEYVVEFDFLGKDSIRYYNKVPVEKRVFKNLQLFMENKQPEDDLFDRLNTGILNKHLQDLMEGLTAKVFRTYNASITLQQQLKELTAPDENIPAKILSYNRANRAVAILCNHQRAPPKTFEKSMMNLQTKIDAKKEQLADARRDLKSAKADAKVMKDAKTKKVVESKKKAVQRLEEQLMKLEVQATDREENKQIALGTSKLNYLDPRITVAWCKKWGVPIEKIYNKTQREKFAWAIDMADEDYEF
Method in brief: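 Supercoiled pHOT DNA (200 ng) and compound in 10 mM Tris-HCl pH 7.9 with 1 mM EDTA at 37 °C. Reaction started with 1 unit topo I, run 30−45 min, stopped with 10% SDS. Products separated on 1% agarose at 50 V for 90 min and stained with ethidium bromide.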

[35] = tested on: HT-29; experiment: Antitumor activity against human HT-29 cells xenografted in nude mouse assessed as tumor growth inhibition at 60 mg/kg, iv tid administered 2 days measured on day 20; type: functional, organism-based; set-up: dose 60 mg/kg
[36] = tested on: HT-29; experiment: Antitumor activity against human HT-29 cells xenografted in nude mouse assessed as tumor growth inhibition at 60 mg/kg, iv tid administered 2 days measured on day 22; type: functional, organism-based; set-up: dose 60 mg/kg
[37] = tested on: A549; experiment: Antitumor activity against human A549 cells xenografted in nude mouse assessed as tumor growth inhibition at 60 mg/kg, iv tid administered 2 days measured on day 20 relative to vehicle-treated control; type: functional; conditions: read-out: TGI
[38] = tested on: Mus musculus; experiment: Toxicity in nude mouse xenografted with human A549 cells assessed as body weight loss at 60 mg/kg, iv tid administered 2 days measured for 20 days; type: organism-based; set-up: dose 60 mg/kg, route intravenous; conditions: in vivo, 480 h
[39] = tested on: Mus musculus; experiment: Toxicity in nude mouse xenografted with human HT-29 cells assessed as body weight loss at 60 mg/kg, iv tid administered 2 days measured for 20 days; type: organism-based; set-up: dose 60 mg/kg, route intravenous; conditions: in vivo, 480 h

In the case of CCn1c2c(c3ccccc31)Cc1c(CO)c(CO)c(C)n1C2, the Activity [1] is reported as “Active”, the IC50 [2] is reported as 1.47 µM and the IC50 [3] is reported as 0.1 µM. The IC50 [4] was 1.17 µM, the “Ratio IC50” value [5] was 0.6 and the Activity [6] was 43.52%. The “Ratio IC50” value [7] was 0.62, the Activity [8] was “Active” and the IC50 [9] was 0.73 µM. For the same compound, the Activity [10] was “Active”, the Activity [11] was “Active” and the Activity [12] was “inactive”. For the same compound, the Activity [13] was “Toxic”, the Activity [14] was “Active” and the Activity [15] was “Active”. For the same compound, the Activity [16] was “Active”, the IC50 [17] was 0.79 µM and the Activity [18] was 12.92%. For the same compound, the IC50 [19] was 0.4 µM, the inhibition in vivo at 25 mg/kg [20] was over 99% and the Activity [21] was “Active”. The IC50 [22] was 2.97 µM, the IC50 [23] was 6.15 µM and the IC50 [24] was 0.24 µM. The IC50 [25] was 1.71 µM, the IC50 [26] was 2.24 µM and the IC50 [27] was 2.66 µM. The Activity [28] was “Active” and the IC50 [29] was 0.9 µM.
In the case of CC(C)NC(=O)OCc1c(COC(=O)NC(C)C)c(-c2ccc(F)cc2)n2c1Cc1c(n(C)c3ccccc13)C2, the IC50 [2] is reported as 14.2 µM, the IC50 [3] is reported as 0.11 µM and the IC50 [4] is reported as 6.56 µM. The IC50 [30] was 2.19 µM, the “Ratio IC50” value [7] was 1.1 and the Activity [10] was “Active”. For the same compound, the Activity [11] was “Active”, the Activity [31] was “Active” and the Activity [12] was “inactive”. The Activity [14] was “Active”, the inhibition in vivo at 35 mg/kg [32] was over 99% and the IC50 [17] was 7.46 µM. For the same compound, the Activity [33] was “Toxic”, the IC50 [25] was 6.09 µM and the IC50 [26] was 25.9 µM. For the same compound, the IC50 [27] was 6.71 µM and the IC50 [29] was 15.6 µM.
With CCc1c2c(nc3ccc(OC(=O)N4CCC(N5CCCCC5)CC4)cc13)-c1cc3c(c(=O)n1C2)COC(=O)[C@]3(O)CC [IRINOTECAN] the inhibition [34] was “Active”, the TGI [35] was “Active” and the TGI [36] was “inactive”. For the same compound, the inhibition in vivo at 60 mg/kg [37] was 50%, the Activity [38] was “Toxic” and the Activity [39] was “Toxic”.
